Data reported in ChEMBL document CHEMBL1145471, “Small molecule regulators of autophagy identified by an image-based high-throughput screen” (Proc Natl Acad Sci U S A, 2007).
Activity calls are given as the source filed them. The rule behind the calls is not given here.

Columns and labels:
H4 [1] = assay: Increase in light chain 3-GFP+ autophagosome vesicle number per cell in human H4 cells at 3.9 uM after 24 hrs by high throughput fluorescence microscopy relative to control; type: functional
Procedure, shortened: (§1)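 H4 cells stably expressing LC3-GFP, kept in DMEM/10% FBS at 37°C, 5% CO2, were seeded in 96-well plates and exposed to compound for 24 h. Cells were then fixed in 4% paraformaldehyde and stained with 3 μg/ml DAPI. Automated fluorescence microscopy scored the number, size and intensity of LC3-GFP spots. Values are percent of DMSO wells, in triplicate, mean ± SD. Rapamycin served as positive control.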

H4 [2] = assay: Increase in long-lived protein degradation in human H4 cells after 24 hrs relative to control; type: functional; design: concentration or dose not given beside the values
H4 [3] = assay: Increase in FYVE-RFP+ vesicle intensity per cell in human H4 cells after 4 hrs relative to control; type: functional; design: concentration or dose not given beside the values
Procedure, shortened: (§2)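 H4 cells stably expressing FYVE-RFP (H4-FYVE), grown in DMEM with 10% FBS, penicillin/streptomycin and 2 mM L-glutamine at 37°C, 5% CO2, seeded in 96-well plates and exposed to compound. Fixed in 4% paraformaldehyde, nuclei stained with 3 μg/ml DAPI, FYVE-RFP+ vesicles quantified by high-throughput fluorescence microscopy against DMSO control. Triplicate wells, mean ± SD.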

H4 [4] = assay: Induction of light chain 3-GFP level in human H4 cells at 3.9 uM after 24 hrs by high throughput fluorescence microscopy relative to control; type: functional; procedure, shortened: as §1
H4 [5] = assay: Increase in light chain 3-GFP+ autophagosome vesicle area per cell in human H4 cells at 3.9 uM after 24 hrs by high throughput fluorescence microscopy relative to control; type: functional
Procedure, shortened: (§3)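 H4 cells stably expressing LC3-GFP, seeded in 96-well plates and exposed to compound for 24 h; fixed in 4% paraformaldehyde, nuclei stained with 3 μg/ml DAPI. Automated fluorescence microscopy scored number, size and intensity of LC3-GFP spots; values expressed relative to DMSO-treated wells, rapamycin positive control. Triplicate wells, mean ± SD; experiments repeated three times.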

H4 [6] = assay: Increase in FYVE-RFP+ vesicle intensity per cell in human H4 cells after 8 hrs relative to control; type: functional; design: concentration or dose not given beside the values; procedure, shortened: as §2
H4 [7] = assay: Increase in long-lived protein degradation in human H4 cells after 1 hr relative to control; type: functional; design: concentration or dose not given beside the values
[8] = biological target: T1, Serine/threonine-protein kinase mTOR (Homo sapiens, UniProt P42345); assay: (§4) Effect on mTOR phosphorylation in human H4 cells at 3.9 uM after 4 hrs; type: cell-based
Procedure, shortened: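 H4 cells exposed to compound for 4 h. Lysates analysed by Western blot with anti-phospho and anti-total mTOR antibodies, with actin as loading control. Rapamycin served as reference.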

H4 [9] = assay: Increase in light chain 3-GFP+ autophagosome vesicle intensity per cell in human H4 cells at 3.9 uM after 24 hrs by high throughput fluorescence microscopy relative to control; type: functional; procedure, shortened: as §3
H4 [10] = assay: (§5) Increase in ratio of light chain 3 subunit 2 to light chain 3 subunit 1 in human H4 cells at 3.9 uM after 4 hrs by Western blot; type: functional, cell-based
Procedure, shortened: (§6)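 H4 cells were treated with each compound for 4 h, then lysed. Lysates were immunoblotted with anti-LC3 antibody, with actin as loading control. LC3II and LC3I bands were compared as an LC3II/LC3I ratio.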

H4 [11] = assay: Reduction of poly(Q) level in human H4 cells expressing EGFP-Q79-HA after 24 hrs; type: functional, cell-based
Procedure, shortened: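 H4 cells were transiently transfected with an EGFP-Q79-HA expression vector. The medium was replaced 6 h after transfection and compounds were added. Poly(Q) was detected with anti-HA antibody.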

H4 [12] = assay: Increase in long-lived protein degradation in human H4 cells after 4 hrs relative to control; type: functional; design: concentration or dose not given beside the values
H4 [13] = assay: Increase in long-lived protein degradation in human H4 cells after 2 hrs relative to control; type: functional; design: concentration or dose not given beside the values
H4 [14] = assay: Increase in FYVE-RFP+ vesicle intensity per cell in human H4 cells after 2 hrs relative to control; type: functional; design: concentration or dose not given beside the values; procedure, shortened: as §2
H4 [15] = assay: as §5; type: functional, cell-based; remark: listed apart in the source
Procedure, shortened: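 H4 cells were exposed to compound for 4 h, then lysed. Lysates were blotted with anti-LC3 antibody, with actin as loading control, and the LC3II/LC3I band ratio was taken.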

[16] = biological target: T1, Serine/threonine-protein kinase mTOR; assay: as §4; type: cell-based; remark: listed apart in the source
Procedure, shortened: (§7)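 H4 cells treated with compound for 4 h; lysates analysed by Western blot using anti-phospho/non-phospho mTOR antibody, with actin as loading control; rapamycin used for comparison. Cells grown in DMEM with 10% FBS, penicillin/streptomycin, 2 mM L-glutamine at 37°C, 5% CO2.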

H4 [17] = assay: Induction of light chain 3-GFP level in human H4 cells at 0.2 uM after 24 hrs by high throughput fluorescence microscopy relative to control; type: functional
H4 [18] = assay: Increase in light chain 3-GFP+ autophagosome vesicle intensity per cell in human H4 cells at 0.2 uM after 24 hrs by high throughput fluorescence microscopy relative to control; type: functional
Procedure, shortened: (§8)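 H4 cells stably expressing LC3-GFP, seeded in 96-well plates and exposed to compound for 24 h; screening concentrations were 3–12 μM, with rapamycin 0.22 μM and bafilomycin A1 0.40 μM. Cells fixed in 4% paraformaldehyde and stained with 3 μg/ml DAPI. Number, size and intensity of LC3-GFP spots measured by high-throughput fluorescence microscopy and expressed as percent of DMSO-treated wells. Rapamycin was the positive control. Triplicate wells, mean ± SD; experiments repeated three times.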

H4 [19] = assay: Increase in light chain 3-GFP+ autophagosome vesicle area per cell in human H4 cells at 0.2 uM after 24 hrs by high throughput fluorescence microscopy relative to control; type: functional; procedure, shortened: as §8
H4 [20] = assay: Increase in light chain 3-GFP+ autophagosome vesicle number per cell in human H4 cells at 0.2 uM after 24 hrs by high throughput fluorescence microscopy relative to control; type: functional
Procedure, shortened: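 H4 cells stably expressing LC3-GFP were grown in DMEM with 10% FBS and 2 mM L-glutamine at 37°C, 5% CO2. They were exposed to each compound for 24 h, with DMSO as negative and rapamycin as positive control. Cells were then fixed in 4% paraformaldehyde and stained with 3 μg/ml DAPI. High-throughput fluorescence imaging scored LC3-GFP spot number, size and intensity, expressed relative to DMSO. Mean ± SD of triplicates; experiments repeated three times.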

H4 [21] = assay: Increase in ratio of light chain 3 subunit 2 to light chain 3 subunit 1 in human H4 cells at 0.2 uM after 4 hrs by Western blot; type: functional, cell-based; procedure, shortened: as §6
[22] = biological target: T1, Serine/threonine-protein kinase mTOR; assay: Effect on mTOR phosphorylation in human H4 cells at 0.2 uM after 4 hrs; type: cell-based; procedure, shortened: as §7

Row | SMILES | Activity (H4 [1]) [%] | Activity (H4 [2]) [%] | Activity (H4 [3]) [%] | Activity (H4 [4]) [%] | Activity (H4 [5]) [%] | Activity (H4 [6]) [%] | Activity (H4 [7]) [%] | Activity (H4 [9]) [%] | Activity (H4 [11]) | Activity (H4 [12]) [%] | Activity (H4 [13]) [%] | Activity (H4 [14]) [%] | also measured
1 | COC(=O)C1=C(C)NC(C)=C(C(=O)OCCCN2CCC(c3ccccc3)(c3ccccc3)CC2)[C@H]1c1cccc([N+](=O)[O-])c1 [NIGULDIPINE] | 282.89 | 117.85 | 148.26 | 132.78 | 405.33 | 125.53 | 71.65 | 777.92 | Dose-dependent effect | 105.68 | 107.42 | 147.18 | Activity [8]: inactive; Activity (H4 [10]): Active
2 | C=C(C)[C@H]1O[C@H]2CC[C@@]3(C)[C@@](O)(CC[C@H]4[C@@H]5OC(C)(C)[C@H]6C[C@@H]7C(=C)Cc8c(Cl)cc9[nH]c(c5c9c8[C@@]76O)[C@@]43C)[C@@]23O[C@H]3[C@H]1O [PENITREM A] | 146.36 | 141.83 | 87.41 | 93.08 | 163.15 | 72.71 | 92.88 | 166.85 | Dose-dependent effect | 132.13 | 126.09 | 121.4 | Activity (H4 [15]): Active; Activity [16]: inactive
3 | CO[C@H]1C[C@@H]2CC[C@@H](C)[C@@](O)(O2)C(=O)C(=O)N2CCCC[C@H]2C(=O)O[C@H]([C@H](C)C[C@@H]2CC[C@@H](O)[C@H](OC)C2)CC(=O)[C@H](C)/C=C(\C)[C@@H](O)[C@@H](OC)C(=O)[C@H](C)C[C@H](C)/C=C/C=C/C=C/1C [SIROLIMUS] |  | 165.87 | 131.41 |  |  | 152.35 | 159.89 |  | Dose-dependent effect | 149.89 | 171.67 |  | Activity (H4 [17]): 88.62%; Activity (H4 [18]): 285.38%; Activity (H4 [19]): 259.68%; Activity (H4 [20]): 205.66%; Activity (H4 [21]): Active; AC50 [22]: Not Active
